Assay outcomes deposited in PubChem BioAssay by several laboratories.
HUVEC prolif 384: inhibitors of human endothelial cell proliferation; HUVEC proliferation, CellTiter-Glo luminescence, 72 h; active compounds read low; viability, % at 10 µM (by protocol); 1.1% of 86,000 active; AID 648;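 active = viability at or below 30%; inactive = viability above 30%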;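 also: 100% = median luminescence of DMSO-only cell control wells on each plate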
H69AR inhibit: blocks growth of human H69AR lung tumor cells | viability, % at 10 µM | 6% of 85,000 active | H69AR lung tumor viability, ATP luminescence, 72 h; active compounds read low;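 active = viability at or below 40%; inactive = viability above 40%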;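 also: multidrug resistant small cell line overexpressing MRP-1 efflux transporter; 100% = mean luminescence of untreated control wells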
Jurkat tox 60K: cytotoxic compounds reducing Jurkat cell viability; 1.2% of 56,000 active; Jurkat E6.1 viability, ATP luminescence, 48 h; inhibition, % at 4 µM;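 active = inhibition above the mean inhibition of all tested compounds plus 3 SD, cut at about 28% in these data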
Lung fibro prol: blocks proliferation of human lung fibroblasts | LL 47 human lung fibroblast viability, ATP luminescence; active compounds read low | viability, % at 10 µM | 1.1% of 85,000 active;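 active = viability at or below 50% in the single dose screen; inactive = viability above 50%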;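 also: compound exposure lasted 72 h before the ATP readout; 100% = median luminescence of untreated cell-only wells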
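Assay system: human lung fibroblast line LL 47, low passage. Input: 1,150 fibroblasts seeded per well. Times: overnight cell rest, 72 h compound treatment at 37 °C. Evaluation: % viability of median cell-only signal. Technique: luminescent ATP detection, CellTiter-Glo. Control set: cell-only wells, no compound.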
* = called active by the depositor; / = no result given. Hits are enriched below; roughly 6.4% of the tested compounds scored in any of these assays.

SMILES	HUVEC prolif 384	H69AR inhibit	Jurkat tox 60K	Lung fibro prol
C=CCS(=O)(=O)c1nc2ccccc2s1	81	1.1*	/	77
CCN(CC)CCOc1ccc(Br)cc1	95	80	-7	97
CC1CCN(C(=O)CSc2nnc(-c3cccnc3)n2C2CCCCC2)CC1	101	26*	0	/
CC(=O)Nc1ccc(Cl)cc1C(=O)O	95	96	-5	96
O=C(c1ccc(F)cc1)C(CCCCCC(CN1CCOCC1)C(=O)c1ccc(F)cc1)CN1CCOCC1 (configuration not stated)	56	23*	/	89
Cc1cc(C)c(O)c(-c2cc(C(=O)Nc3ccc(S(=O)(=O)N4CCOCC4)cc3)[nH]n2)c1	36	9.2*	22	41*
CCOC(=O)C(CC)Sc1nc(-c2ccc(OC)cc2)nc2c1c(=O)n(C)c(=O)n2C (configuration not stated)	84	89	2	89
Cc1c(-c2nc(N)nc(Nc3ccccc3F)n2)oc2ccccc12	79	20*	1	78
Cc1nnc(N2CCN(C)CC2)c2nn(-c3ccc(Cl)cc3)c(C)c12	88	87	/	98
CC(=O)c1ccc(C(C)(C)c2ccc(C(C)=O)s2)s1	106	93	7	94
CCOC(=O)CSc1nc2cc(C)ccc2cc1C#N	78	34*	11	83
COc1ccc(S(=O)(=O)Nc2ccc(O)c3ccccc23)cc1	2.3*	1.8*	19	93
COc1cc(/C=C/C(=O)c2c(O)cc(C)oc2=O)cc(OC)c1O	79	25*	/	70
COCc1cc(CN2CCCC2)c(O)c2ncccc12	73	23*	43*	3.3*
COC(=O)Nc1snnc1C	100	101	/	96
Cc1nc2ccc3nc(NC(=O)c4ccc5c(c4)OCCO5)sc3c2s1	83	81	-14	100
O=C(COC(=O)C1CC2C=CC1C2)Nc1ccc2c(c1)OC(F)(F)O2 (configuration not stated)	87	96	/	96
Cc1noc(C)c1CSc1nnc2scc(-c3ccc(Cl)cc3)n12	101	68	-6	97
COc1cc2c3nnc(-c4ccc(F)cc4)c-3cn(Cc3ccc(F)cc3)c2cc1OC	2.6*	-0.4*	/	10*
O=C(CN(Cc1ccccc1Cl)C(=O)c1ccc(CN2CCOCC2)o1)NCC1CCCO1 (configuration not stated)	105	91	/	103
CCn1cc(C(=O)Nc2nnc(C)s2)c(=O)c2cc(F)c(N3CCN(C(=O)c4ccco4)CC3)cc21	103	87	/	112
CCc1ccc(OCC(=O)Nc2ccc(S(=O)(=O)N3CCCC3)cc2)c(Br)c1	61	30*	/	104
Cc1cc(C)c(C(=O)c2ccc(C(=O)N(C(C)C)C(C)C)cc2)c(C)c1	92	24*	/	84
COc1ccccc1N1CCN(Cc2cc(Br)c(O)c3ncccc23)CC1	32	20*	61*	3.2*
Cc1cccc(NC(=S)NC(=O)/C=C/c2ccco2)n1	82	33*	/	90
SMILES	HUVEC prolif 384	H69AR inhibit	Jurkat tox 60K	Lung fibro prol
COC(=O)CCC(=O)N1CCc2cc(S(=O)(=O)N3CCN(c4ccccc4Cl)CC3)ccc21	97	94	1	97
Cc1nc2c(ccc3nc(NC(=O)c4ccc5c(c4)OCCO5)sc32)s1	7.8*	8.2*	-9	92
Cc1n[nH]c(C)c1N1C(=O)c2cccc3c(N4CCCCCC4)ccc(c23)C1=O	84	35*	7	87
Cc1ccccc1N1C(=O)c2sc3nc4c(c(=O)n3c2C1=O)CCC4	96	3.4*	1	85
CCOc1ccc(CNn2nnnc2N)cc1	100	107	/	102
CC(C)n1c(NCCc2ccccc2)nc2c1c(=O)n(C)c(=O)n2C	90	96	/	102
CC(C)Oc1ccc(/C=N/NC(=O)C(CSCc2ccccc2)NC(=O)c2ccc([N+](=O)[O-])cc2)cc1 (configuration not stated)	67	28*	/	66
O=S(=O)(c1ccc2c(c1)OCCO2)N1CCC(n2cnc3cc(F)ccc32)CC1	96	68	17	92
O=C(CC(c1ccccc1)c1ccccc1)Nc1ccc(Cl)cn1	81	17*	/	85
O=C(CSc1nnc(-c2cc(-c3cccs3)nc3ccccc23)o1)NC1CCCCC1	49	23*	/	107
COC(=O)c1ccc(Cn2cnc3c(cnn3-c3ccc(Cl)cc3)c2=O)o1	103	99	0	97
O=C1C2ON(c3ccc(Cl)cc3)C(c3ccco3)C2C(=O)N1c1ccccc1 (configuration not stated)	91	80	-4	98
CCSc1nnc(NC(=O)c2cnccn2)s1	97	49	-1	/
COc1ccc2c(c1)[nH]c1c(=O)n(CCCn3ccnc3)cnc12	86	67	/	95
CCCSc1nc(N2CCOCC2)c2c(c1C#N)CCCC2	104	87	/	89
